Measurements as given in ChEMBL document CHEMBL5724801, “EUbOPEN Chemogenomics Library - Multiplex” (2024).
Values joined by “and” are separate entries in the source; they are usually repeats but may differ in a detail not shown here. Equal entries are not always repeated.

System: Fibroblast
Test: Multiplex assay against human fibroblast
Format: toxicity, cell-based
In short: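 Four dyes were applied at seeding to live cells: Hoechst33342, BioTracker Green Microtubule Cytoskeleton Dye, MitoTracker Red and Annexin V Alexa Fluor 680. Imaging after compound addition used a CQ1 microscope at 37°C and 5% CO2. CellPathfinder machine-learning gating then sorted cells into Hoechst high-intensity objects or normal cells, normal cells into healthy, pyknosed or fragmented nuclei, and pyknosed cells into mitotic or apoptotic, with tubulin, mitochondrial-mass and membrane-permeability phenotypes given as per cents of healthy-nucleus cells.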

[1] = 12 h, 1 µM, compound concentration 1 uM
[2] = 12 h, 10 µM, compound concentration 10 uM
[3] = 24 h, 1 µM, compound concentration 1 uM
[4] = 24 h, 10 µM, compound concentration 10 uM
[5] = 48 h, 1 µM, compound concentration 1 uM
[6] = 48 h, 10 µM, compound concentration 10 uM

## Cc1ccc(OCC(O)C(C)NC(C)C)c2c1CCC2.Cl (stereo unspecified)
[1]
  Population Apoptotic (%): 36% and 28%
  Population Fragmented Nuclei (%): 10% and 17%
  Population Healthy Nuclei (%): 68% and 55%
  Population Hoechst High Intensity Objects (%): 0% and 9%
  Population Membrane Permeable-Phenotype (%): 0% and 4%
  Population Mitochondria Different-Phenotype (%): 3% and 7%
  Population Mitotic Cells (%): 63% and 71%
  Population Normal (%): 99% and 90%
  Population Pyknosed Nuclei (%): 20% and 27%
  Population Tubulin-Different-Phenotype (%): 26% and 50%
  Total Cell Count: 159 and 210
[2]
  Population Apoptotic (%): 47% and 25%
  Population Fragmented Nuclei (%): 39% and 33%
  Population Healthy Nuclei (%): 47% and 50%
  Population Hoechst High Intensity Objects (%): 1% and 2%
  Population Membrane Permeable-Phenotype (%): 0% and 7%
  Population Mitochondria Different-Phenotype (%): 12% and 17%
  Population Mitotic Cells (%): 52% and 74%
  Population Normal (%): 98% and 97%
  Population Pyknosed Nuclei (%): 12% and 16%
  Population Tubulin-Different-Phenotype (%): 52% and 54%
  Total Cell Count: 138 and 168
[3]
  Population Apoptotic (%): 57% and 20%
  Population Fragmented Nuclei (%): 11% and 27%
  Population Healthy Nuclei (%): 74% and 46%
  Population Hoechst High Intensity Objects (%): 0% and 15%
  Population Membrane Permeable-Phenotype (%): 4% and 1%
  Population Mitochondria Different-Phenotype (%): 5% and 8%
  Population Mitotic Cells (%): 42% and 80%
  Population Normal (%): 100% and 84%
  Population Pyknosed Nuclei (%): 13% and 26%
  Population Tubulin-Different-Phenotype (%): 30% and 52%
  Total Cell Count: 154 and 201
[4]
  Population Apoptotic (%): 35% and 36%
  Population Fragmented Nuclei (%): 39% and 35%
  Population Healthy Nuclei (%): 49% and 50%
  Population Hoechst High Intensity Objects (%): 1% and 5%
  Population Membrane Permeable-Phenotype (%): 1% and 4%
  Population Mitochondria Different-Phenotype (%): 13% and 14%
  Population Mitotic Cells (%): 64% and 63%
  Population Normal (%): 98% and 94%
  Population Pyknosed Nuclei (%): 11% and 13%
  Population Tubulin-Different-Phenotype (%): 63% and 65%
  Total Cell Count: 151 and 168
[5]
  Population Apoptotic (%): 64% and 34%
  Population Fragmented Nuclei (%): 16% and 37%
  Population Healthy Nuclei (%): 71% and 42%
  Population Hoechst High Intensity Objects (%): 4% and 11%
  Population Membrane Permeable-Phenotype (%): 0% and 5%
  Population Mitochondria Different-Phenotype (%): 1% and 8%
  Population Mitotic Cells (%): 35% and 65%
  Population Normal (%): 95% and 88%
  Population Pyknosed Nuclei (%): 11% and 20%
  Population Tubulin-Different-Phenotype (%): 23% and 60%
  Total Cell Count: 155 and 196
[6]
  Population Apoptotic (%): 71% and 60%
  Population Fragmented Nuclei (%): 35% and 39%
  Population Healthy Nuclei (%): 50%
  Population Hoechst High Intensity Objects (%): 1% and 7%
  Population Membrane Permeable-Phenotype (%): 0% and 5%
  Population Mitochondria Different-Phenotype (%): 9% and 10%
  Population Mitotic Cells (%): 28% and 40%
  Population Normal (%): 98% and 92%
  Population Pyknosed Nuclei (%): 13% and 10%
  Population Tubulin-Different-Phenotype (%): 68% and 63%
  Total Cell Count: 155 and 157

## COc1cc(OC2CCN(C(C)=O)CC2)ccc1C(=O)N1CCC(N2C(=O)OCc3ccccc32)CC1
[1]
  Population Apoptotic (%): 41% and 40%
  Population Fragmented Nuclei (%): 12% and 29%
  Population Healthy Nuclei (%): 64% and 52%
  Population Hoechst High Intensity Objects (%): 5% and 3%
  Population Membrane Permeable-Phenotype (%): 2% and 0%
  Population Mitochondria Different-Phenotype (%): 5% and 3%
  Population Mitotic Cells (%): 58% and 59%
  Population Normal (%): 94% and 96%
  Population Pyknosed Nuclei (%): 22% and 17%
  Population Tubulin-Different-Phenotype (%): 32% and 34%
  Total Cell Count: 157 and 159
[2]
  Population Apoptotic (%): 52% and 37%
  Population Healthy Nuclei (%): 73% and 40%
  Population Hoechst High Intensity Objects (%): 3% and 6%
  Population Membrane Permeable-Phenotype (%): 0% and 2%
  Population Mitochondria Different-Phenotype (%): 6% and 10%
  Population Mitotic Cells (%): 48% and 62%
  Population Normal (%): 96% and 93%
  Population Pyknosed Nuclei (%): 16% and 28%
  Population Tubulin-Different-Phenotype (%): 54% and 56%
  Total Cell Count: 161 and 134
[3]
  Population Apoptotic (%): 63% and 48%
  Population Fragmented Nuclei (%): 19% and 28%
  Population Healthy Nuclei (%): 63% and 51%
  Population Hoechst High Intensity Objects (%): 1%
  Population Membrane Permeable-Phenotype (%): 0% and 5%
  Population Mitochondria Different-Phenotype (%): 4% and 3%
  Population Mitotic Cells (%): 36% and 51%
  Population Normal (%): 98%
  Population Pyknosed Nuclei (%): 17% and 19%
  Population Tubulin-Different-Phenotype (%): 32% and 31%
  Total Cell Count: 170 and 155
[4]
  Population Apoptotic (%): 36% and 43%
  Population Fragmented Nuclei (%): 13% and 34%
  Population Healthy Nuclei (%): 74% and 48%
  Population Hoechst High Intensity Objects (%): 7%
  Population Membrane Permeable-Phenotype (%): 1% and 3%
  Population Mitochondria Different-Phenotype (%): 7% and 10%
  Population Mitotic Cells (%): 63% and 56%
  Population Normal (%): 92%
  Population Pyknosed Nuclei (%): 11% and 17%
  Population Tubulin-Different-Phenotype (%): 39% and 70%
  Total Cell Count: 172 and 145
[5]
  Population Apoptotic (%): 40% and 58%
  Population Fragmented Nuclei (%): 14% and 32%
  Population Healthy Nuclei (%): 70% and 52%
  Population Hoechst High Intensity Objects (%): 7% and 3%
  Population Membrane Permeable-Phenotype (%): 0% and 4%
  Population Mitochondria Different-Phenotype (%): 5% and 4%
  Population Mitotic Cells (%): 59% and 41%
  Population Normal (%): 92% and 96%
  Population Pyknosed Nuclei (%): 14% and 15%
  Population Tubulin-Different-Phenotype (%): 35% and 43%
  Total Cell Count: 160 and 163
[6]
  Population Apoptotic (%): 57% and 56%
  Population Healthy Nuclei (%): 79% and 51%
  Population Hoechst High Intensity Objects (%): 5% and 3%
  Population Membrane Permeable-Phenotype (%): 0% and 3%
  Population Mitochondria Different-Phenotype (%): 13% and 10%
  Population Mitotic Cells (%): 42% and 43%
  Population Normal (%): 94% and 96%
  Population Pyknosed Nuclei (%): 9% and 12%
  Population Tubulin-Different-Phenotype (%): 51% and 69%
  Total Cell Count: 155 and 134

## C[C@H](NC(=O)CNC(=O)c1cccc(Cl)c1)c1ccccc1
[1]
  Population Apoptotic (%): 50% and 44%
  Population Fragmented Nuclei (%): 18% and 28%
  Population Healthy Nuclei (%): 71% and 53%
  Population Hoechst High Intensity Objects (%): 0% and 3%
  Population Membrane Permeable-Phenotype (%): 0% and 6%
  Population Mitochondria Different-Phenotype (%): 4% and 2%
  Population Mitotic Cells (%): 50% and 56%
  Population Normal (%): 100% and 96%
  Population Pyknosed Nuclei (%): 10% and 18%
  Population Tubulin-Different-Phenotype (%): 17% and 41%
  Total Cell Count: 94 and 140
[2]
  Population Apoptotic (%): 48% and 43%
  Population Fragmented Nuclei (%): 15% and 31%
  Population Healthy Nuclei (%): 58% and 43%
  Population Hoechst High Intensity Objects (%): 2% and 1%
  Population Membrane Permeable-Phenotype (%): 0% and 13%
  Population Mitochondria Different-Phenotype (%): 8% and 3%
  Population Mitotic Cells (%): 51% and 56%
  Population Normal (%): 97% and 98%
  Population Pyknosed Nuclei (%): 26% and 24%
  Population Tubulin-Different-Phenotype (%): 35% and 54%
  Total Cell Count: 106 and 124
[3]
  Population Apoptotic (%): 43% and 33%
  Population Fragmented Nuclei (%): 17% and 30%
  Population Healthy Nuclei (%): 65% and 50%
  Population Hoechst High Intensity Objects (%): 1% and 3%
  Population Membrane Permeable-Phenotype (%): 1% and 8%
  Population Mitochondria Different-Phenotype (%): 3% and 4%
  Population Mitotic Cells (%): 56% and 66%
  Population Normal (%): 98% and 96%
  Population Pyknosed Nuclei (%): 17% and 19%
  Population Tubulin-Different-Phenotype (%): 25% and 42%
  Total Cell Count: 93 and 145
[4]
  Population Apoptotic (%): 52% and 56%
  Population Fragmented Nuclei (%): 14% and 33%
  Population Healthy Nuclei (%): 61% and 45%
  Population Hoechst High Intensity Objects (%): 2% and 5%
  Population Membrane Permeable-Phenotype (%): 1% and 5%
  Population Mitochondria Different-Phenotype (%): 3% and 7%
  Population Mitotic Cells (%): 48% and 43%
  Population Normal (%): 97% and 94%
  Population Pyknosed Nuclei (%): 24% and 20%
  Population Tubulin-Different-Phenotype (%): 45% and 64%
  Total Cell Count: 107 and 118
[5]
  Population Apoptotic (%): 33% and 40%
  Population Fragmented Nuclei (%): 20% and 29%
  Population Healthy Nuclei (%): 67% and 52%
  Population Hoechst High Intensity Objects (%): 1% and 3%
  Population Membrane Permeable-Phenotype (%): 0% and 4%
  Population Mitochondria Different-Phenotype (%): 0% and 2%
  Population Mitotic Cells (%): 66% and 60%
  Population Normal (%): 98% and 96%
  Population Pyknosed Nuclei (%): 12% and 17%
  Population Tubulin-Different-Phenotype (%): 26% and 44%
  Total Cell Count: 95 and 147
[6]
  Population Apoptotic (%): 68% and 69%
  Population Fragmented Nuclei (%): 15% and 38%
  Population Healthy Nuclei (%): 56% and 50%
  Population Hoechst High Intensity Objects (%): 7% and 4%
  Population Membrane Permeable-Phenotype (%): 1% and 6%
  Population Mitochondria Different-Phenotype (%): 15% and 5%
  Population Mitotic Cells (%): 31% and 30%
  Population Normal (%): 92% and 95%
  Population Pyknosed Nuclei (%): 27% and 11%
  Population Tubulin-Different-Phenotype (%): 50% and 67%
  Total Cell Count: 112 and 121
